Bioassay records from PubChem BioAssay.
An excerpt weighted towards active compounds, which were near 2.3% of everything screened.
TRPC6 inh = mouse TRPC6 channel inhibition; Q61143; AID 2553; hit rate 1.1% among 310,000; B-score at 10 µM; HEK293-TRPC6, membrane potential dye, ACh-evoked depolarization; active compounds read low;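 active = B-score under library mean minus 3 SD, initial fluorescence not abnormally high, positive integrated signal ratio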;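 note: B-score derived from integrated fluorescence ratio over the kinetic read; more negative B-score means stronger inhibition of depolarization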
Target sequence (Q61143 whole entry, looked up): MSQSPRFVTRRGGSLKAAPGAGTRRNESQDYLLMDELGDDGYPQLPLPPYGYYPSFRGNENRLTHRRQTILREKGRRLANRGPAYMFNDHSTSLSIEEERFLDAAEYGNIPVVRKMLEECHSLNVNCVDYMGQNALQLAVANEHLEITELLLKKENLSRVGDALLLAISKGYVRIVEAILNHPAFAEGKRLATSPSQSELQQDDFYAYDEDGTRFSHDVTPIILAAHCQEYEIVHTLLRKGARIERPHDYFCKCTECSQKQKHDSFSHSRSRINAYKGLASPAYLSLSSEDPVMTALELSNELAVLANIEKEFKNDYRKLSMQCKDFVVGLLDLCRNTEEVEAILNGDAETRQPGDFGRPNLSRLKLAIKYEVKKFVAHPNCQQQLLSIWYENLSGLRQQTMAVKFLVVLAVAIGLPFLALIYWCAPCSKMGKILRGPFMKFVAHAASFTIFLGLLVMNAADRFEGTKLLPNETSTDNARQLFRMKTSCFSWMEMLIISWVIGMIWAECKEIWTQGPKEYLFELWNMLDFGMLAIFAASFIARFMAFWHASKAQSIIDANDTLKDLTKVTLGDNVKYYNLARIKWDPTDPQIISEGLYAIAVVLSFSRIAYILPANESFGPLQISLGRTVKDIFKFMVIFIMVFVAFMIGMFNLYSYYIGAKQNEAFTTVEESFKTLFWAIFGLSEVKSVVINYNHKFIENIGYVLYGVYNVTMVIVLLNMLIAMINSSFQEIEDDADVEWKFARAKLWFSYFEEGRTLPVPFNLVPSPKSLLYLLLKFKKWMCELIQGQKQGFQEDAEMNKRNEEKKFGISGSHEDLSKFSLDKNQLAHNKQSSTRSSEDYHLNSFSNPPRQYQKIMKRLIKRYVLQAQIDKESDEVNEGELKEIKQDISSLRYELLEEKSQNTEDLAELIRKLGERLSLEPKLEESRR
TRPC6 activator = activates the mouse TRPC6 cation channel. Q61143. HEK293-TRPC6 membrane potential dye fluorescence; active compounds read high. B-score at 10 µM. hit rate 0.13% among 310,000. AID 2550;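 active = B-score of the integrated fluorescence ratio above library mean plus 3 SD, and starting fluorescence ratio within library mean plus 5 SD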;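 note: higher score means more depolarization so channel activation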
TRPC4 act = TRPC4 (mouse) channel activation. Q9QUQ5. HEK293 TRPC4beta/mu-opioid, Fluo4 calcium fluorescence; active compounds read high. B-score at 10 µM. hit rate 0.49% among 310,000. AID 2237;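 active = B-score above 5 SD of library B-scores, and initial fluorescence ratio not above library mean plus 5 SD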;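 note: positive B-score marks a calcium rise read as TRPC4 activation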
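System: HEK293 cells stably co-expressing mouse TRPC4beta and mu-opioid receptor; Schedule: Fluo4 dye loading 45 min at room temperature, 110 s recording; Detection: Fluo4 fluorescence, kinetic; Evaluation: B-scored integrated calcium fluorescence ratio; Controls: buffer (low) and maximal DAMGO (high).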
TRPC4 block = TRPC4 (mouse) channel inhibition | Q9QUQ5 | HEK293 TRPC4beta/mu-opioid, DAMGO-evoked Fluo4 calcium flux; active compounds read low | B-score at 10 µM | hit rate 0.39% among 300,000 | AID 2247;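 active = B-score over 3 SD under the library average, no early fluorescence shift, positive overall ratio signal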
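Assay system: HEK293 cells with stable TRPC4beta plus mu-opioid receptor expression. Dosing: single dose. Measured by: Fluo4 Ca2+ flux fluorescence. Also added: DAMGO in two steps, submaximal then maximal. Read-out: B score from integrated Fluo4 fluorescence ratio.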
TRPC4 PAM = allosteric potentiators of mouse TRPC4 channel. HEK293 TRPC4beta/mu-opioid, DAMGO EC20, Fluo-4 Ca2+ flux; active compounds read high. Q9QUQ5. hit rate 0.42% among 310,000. AID 2227. B-score at 10 µM;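 active = B-score of calcium response area above 5 SD of library B-scores, with initial fluorescence ratio within 5 SD of library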;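 note: B-score of integrated fluorescence ratio over time as area under calcium response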
TRPC4 sel inh 2 = mouse TRPC4 off-target activity of TRPC6 inhibitors, second screen; inhibition, % at 10 µM; hit rate 42% among 920; shares compounds with TRPC6 inh; HEK293 TRPC4/MOR, membrane potential dye fluorescence; channel activated by saturating DAMGO dose;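 active = compounds whose fluorescence signal differed from control wells by over 3 SD, either direction, in both duplicate plates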
TRPC4 spec = tests whether TRPC6 inhibitors also affect mouse TRPC4; HEK293 TRPC4/mu-opioid, membrane potential fluorescence; AID 2777; activity change, negative = inhibition, % at 10 µM; hit rate 61% among 920; shares compounds with TRPC6 inh;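 active = rise or fall in signal beyond 3 SD of buffer-only wells in both replicate plates, either sign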;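 note: integrated kinetic ratio of fluorescence range over baseline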
HEK293 MPD ctr 2-1 = parental HEK293 nonspecific activity of TRPC6 inhibitors, second screen. shares compounds with TRPC6 inh. parental HEK293 membrane potential dye fluorescence; maximal acetylcholine challenge after compound addition. signal change vs control, % at 10 µM. hit rate 31% among 920. AID 2779;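 active = membrane potential signal moving either way by over 3 SD of the maximum-effect control, in both duplicate plates, meaning non-specific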
HEK293 MPD ctr-1 = counter-screen for TRPC6 inhibitors: effect in parental HEK293 cells | parental HEK293 membrane potential dye fluorescence | membrane potential signal change, % at 10 µM | hit rate 60% among 920 | shares compounds with TRPC6 inh;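 active = membrane potential signal shifting up or down by more than 3 SD of buffer-only wells, on both duplicate plates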
HEK293 MPD ctr-2 = parental HEK293 nonspecific activity of TRPC6 modulators; membrane potential dye fluorescence; membrane potential signal change, % at 10 µM; hit rate 51% among 2,400; shares compounds with TRPC6 inh;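 active = membrane potential signal moves up or down beyond 5 SD from buffer-only wells, on both duplicate plates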
HEK293 MPD ctr 2-2 = parental HEK293 nonspecific activity of TRPC6 modulators, second screen | shares compounds with TRPC6 inh | membrane potential dye fluorescence; after compound, maximal acetylcholine stimulation | inhibition, % at 10 µM | hit rate 14% among 2,400;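 active = membrane potential signal drops by more than 5 SD from the mean control signal, in both duplicate plates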;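 note: plate controls were acetylcholine ECmax control wells for no effect and buffer only wells for full effect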
TRPC4/MOR mod = tests whether TRPC6 modulators also affect mouse TRPC4. shares compounds with TRPC6 inh. HEK293 TRPC4/mu-opioid, membrane potential fluorescence. hit rate 69% among 2,400. percent change from control (negative = decrease, positive = increase), % at 10 µM;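 active = membrane potential signal moved up or down beyond 5 SD of buffer control wells, in both duplicate plates, actives on both sides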;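 note: plate controls were assay buffer wells for no effect and DAMGO maximal-effect wells for full effect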
TRPC4 ctr inh 2 = second selectivity test of TRPC6 modulators against mouse TRPC4; AID 488928; inhibition, % at 10 µM; hit rate 55% among 2,400; shares compounds with TRPC6 inh; HEK293 TRPC4/mu-opioid, membrane potential dye fluorescence; stimulated with maximal-effect DAMGO;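 active = drop in membrane potential signal beyond 5 SD of the control wells in both duplicate plates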;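 note: TRPC4 counter screen for TRPC6 hits run under conditions tuned for TRPC6 not TRPC4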
TRPC6 block conf = mouse TRPC6 inhibitor confirmation; inhibition, % at 10 µM; HEK293-TRPC6, membrane potential dye, ACh-evoked depolarization; AID 488960; hit rate 43% among 3,300; shares compounds with TRPC6 inh;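 active = fluorescence ratio falls more than 5 SD below the full-stimulation control mean, in both duplicate runs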;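 note: integrated fluorescence ratio of peak minus minimum over baseline after agonist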
TRPC6 act conf = confirmation of mouse TRPC6 activators. shares compounds with TRPC6 inh. HEK293-TRPC6 membrane potential dye fluorescence, FDSS. activation, % at 10 µM. hit rate 11% among 2,800. AID 488961;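 active = ratio signal rise beyond 5 SD above unstimulated control wells' mean, seen in both duplicate runs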;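 note: plate controls were buffer EC0 wells for no effect and acetylcholine ECmax response for full effect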
* = called active by the depositor; i = inactive; x = no result shown.

SMILES	TRPC6 inh	TRPC6 activator	TRPC4 act	TRPC4 block	TRPC4 PAM	HEK293 MPD ctr-2	HEK293 MPD ctr 2-2	TRPC4/MOR mod	TRPC4 ctr inh 2	TRPC6 block conf	TRPC6 act conf	others
Cc1nc(NC(=O)/C=C/c2ccccc2)n[nH]1	i	i	i	i	i	x	x	x	x	x	x
FC(F)Sc1ccc(-n2c(-c3ccc(Cl)cc3)c[n+]3c2CCC3)cc1	i	i	i	i	i	x	x	x	x	x	x
COc1ccc(N2CCN(S(=O)(=O)CCNC(=O)COc3ccccc3C)CC2)cc1	-8.46*	i	i	i	i	x	x	x	x	i	i	TRPC4 sel inh 2=i;TRPC4 spec=-8.9%*;HEK293 MPD ctr 2-1=240.5%*;HEK293 MPD ctr-1=i
CC(C)c1ccc(N2C(=O)CC(Sc3nc4ccccc4o3)C2=O)cc1 (stereo unspecified)	-7.43*	i	i	i	i	x	x	x	x	i	i	TRPC4 sel inh 2=i;TRPC4 spec=i;HEK293 MPD ctr 2-1=i;HEK293 MPD ctr-1=i
CCOC(=O)C1=NN(c2ccc(Cl)cc2)C(c2ccccc2)CC1=O (stereo unspecified)	-7.47*	i	i	i	i	x	x	x	x	i	i	TRPC4 sel inh 2=i;TRPC4 spec=i;HEK293 MPD ctr 2-1=i;HEK293 MPD ctr-1=i
O=C(Nc1ccc(Cl)c(Cl)c1)c1ccc(Cl)c(Cl)c1	i	i	i	i	i	x	x	x	x	x	x
CCOCCOc1nc(C)cc(C)c1S(=O)(=O)c1ccccc1C	i	i	i	i	i	x	x	x	x	x	x
Cc1cc(CSC(=N)N)c(CSC(=N)N)cc1C	-6.81*	i	130*	i	i	-264.5%*	58.5%*	-36.0%*	i	47.0%*	i
Cc1ccc(N2C(=O)CCSC23C(=O)Nc2ccccc23)cc1 (stereo unspecified)	-6.66*	i	i	i	i	x	x	x	x	i	i	TRPC4 sel inh 2=i;TRPC4 spec=i;HEK293 MPD ctr 2-1=i;HEK293 MPD ctr-1=i
CCc1ccc2oc(-c3ccc(OC)cc3)cc(=Nc3cccc(C(=O)O)c3)c2c1	i	i	i	i	i	x	x	x	x	x	x
Oc1ccccc1-c1nc(NCCN2CCOCC2)c2ccccc2n1	-8.34*	i	i	i	i	x	x	x	x	67.7%*	i	TRPC4 sel inh 2=57.5%*;TRPC4 spec=-19.4%*;HEK293 MPD ctr 2-1=i;HEK293 MPD ctr-1=-327.5%*
Cc1cccc(C(=O)NC(=S)NNC(=O)c2ccc(Cl)cc2)c1	i	i	i	i	i	x	x	x	x	x	x
Cc1cc(C)n2[nH]c(=O)c(N=Nc3cccc(C(F)(F)F)c3)c2n1	i	i	i	i	i	x	x	x	x	x	x
